Screens from PubChem.
G6PDH CS – inhibits Leuconostoc G6PDH, flagging false hits in G6PDH-based assays | Purified L. mesenteroides G6PDH, diaphorase/resazurin coupled fluorescence, 45 min | inhibition, % at 5 µM | 200,000 tested, 0.12% active | AID 1020
PfGluPho inh – PfG6PD (Plasmodium falciparum) enzyme inhibition | PfGluPho enzyme, NADPH resazurin-diaphorase fluorescence | inhibition, % at 20 µM | 350,000 tested, 0.78% active | AID 504690;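 active = inhibition reaching at least a set limit at 20 µM in the primary screen, cut at about 59% in these data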
L major viab – inhibitors of Leishmania major promastigote growth; Leishmania major promastigotes, resazurin fluorescence viability; inhibition, % at 10 µM; 200,000 tested, 9% active; AID 1063;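 note: promastigotes grown with compound for 44 hours at 28 °C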
Diaphorase act – diaphorase activation or chemical reduction counter-screen; 190,000 tested, 0.005% active; Diaphorase/resazurin coupled assay, resorufin fluorescence, 16 min; hits give high values; 1 = vehicle wells, 0 = NADH-free wells; activation factor at 20 µM;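 active = diaphorase activity raised at least twofold by the compound at 20 µM; inactive = activation factor below 2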
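Assay system: Purified diaphorase enzyme from Clostridium kluyveri | Amount: Enzyme 0.07 U/mL final | Dosing: Compound 20 µM once, DMSO 1% | Timing: 16 min reaction at room temperature | Detection: Fluorescence, excitation 544 nm and emission 590 nm | Evaluation: Higher resorufin formation from activation or reduction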
Redox H2O2 prof – compounds producing H2O2 with reducing agent – biochemical, NIH compound library profiling, artefact control for MLSCN library redox annotation, primary screen | AID 878 | activation, % at 10 µM | 200,000 tested, 0.03% active | DTT-dependent redox cycling H2O2, phenol red/HRP absorbance; 100% = 100 µM peroxide control, 0% = buffer;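 active = activation of at least 50% relative to the plate's high and low controls in the primary single-dose screen; inactive = activation below 50%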;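 note: compound incubated with DTT at 0.8 mM final as the reducing agent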
Diaphorase inh – counter-screen for diaphorase-based assays: diaphorase inhibitors and chemical oxidizers; inhibition, % at 20 µM; AID 1217; diaphorase resazurin-to-resorufin fluorescence, NADH, 16 min; bacterial (C. kluyveri) enzyme, not human; 190,000 tested, 0.69% active;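 active = primary screen inhibition at 20 µM above a set limit, cut at about 50% in these data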
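Detection: fluorescence of resorufin formed from resazurin, Ex 544/Em 590 nm; test system: Clostridium kluyveri diaphorase enzyme; amount: 0.14 U/mL diaphorase, enzyme working solution; times: 16-min room-temperature incubation before reading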
Numbers stand for hits; . = inactive; / = no result given. This is one part of a sample in which hits are shown more often than they occur. Cut-off read from the data, not from the text of the source, unless noted: active = inhibition above about 50%; inactive = the rest.

SMILES	G6PDH CS	PfGluPho inh	L major viab	Diaphorase act	Redox H2O2 prof	Diaphorase inh
CC1CCCCC1NC(=O)c1cc(Cl)nc2ccccc12 (stereo not drawn)	/	.	/	/	/	/
COc1ccc(C/C(N)=N/OC(=O)c2cccc([N+](=O)[O-])c2)cc1	.	.	63	.	.	.
O=C(c1ccccc1)c1coc2c1C(=O)c1ccccc1C2=O	53	.	.	.	.	.
Cn1cccc1C(=O)OCC(=O)N1c2ccccc2NC(=O)C1(C)C	.	.	.	.	.	.
CC1(C)CC(=O)c2sc(NS(=O)(=O)c3ccc(F)cc3)nc2C1	.	.	.	.	.	.
CC(C)(C)C1CCC(OCC(O)CN2CCN(c3ccccn3)CC2)CC1 (stereo not drawn)	.	.	93.7	.	.	.
Nc1cc([N+](=O)[O-])cc2oc(-c3ccccc3)cc12	/	.	/	/	/	/
CCCN(CCC)S(=O)(=O)c1ccc(C(=O)Nc2nnc(-c3cccc(OC)c3)o2)cc1	.	.	97.7	.	.	.
COc1ccc(C2CC(c3ccccc3)=NN2C(=O)CN2CCN(Cc3ccccc3)CC2)cc1 (stereo not drawn)	.	.	54	.	.	.
O=C(Nc1ccccc1)[C@@H]1CC=C[C@@H]2CCN(Cc3ccc(Cl)c(Cl)c3)C(=O)[C@@H]21	/	.	/	/	/	/
Cc1cc(OCc2nc3ccccc3s2)ccc1N	/	.	/	/	/	/
CC(C)/C=C1\CC/C(=C\c2cccnc2)C1=O	.	.	53.9	.	.	.
Cc1cc(C)cc(N(CCC(=O)O)S(=O)(=O)c2ccc(Cl)cc2)c1	.	.	.	.	.	.
CC(C)N(C(=O)Nc1ccc2nccnc2c1)C(C)C	.	.	.	.	.	65.0
CCOCCCNCc1cccc(OC)c1	.	.	82	.	.	.
COCCn1nnnc1C(c1cccs1)N1CCN(c2nc3ccccc3s2)CC1 (stereo not drawn)	.	.	95	.	.	.
Cc1ccc(/C=C2/SC(=S)N(CCC(=O)N3CCN(C)CC3)C2=O)cc1	.	.	97	.	.	.
O=C(Oc1coc(CSc2ncccn2)cc1=O)c1cccc([N+](=O)[O-])c1	.	.	.	.	.	.
CC(C)N(C(=O)Cn1cc(S(=O)(=O)CC(=O)NCc2ccc(F)cc2)c2ccccc21)C(C)C	/	.	/	/	/	/
CN1CCN(C(=O)c2cc([N+](=O)[O-])cc([N+](=O)[O-])c2)CC1	/	.	/	/	/	/
CCOC(=O)C(C)CC(C)C(=O)N1CCOCCOCCN(C(=O)C(C)CC(C)C(=O)OCC)CCOCC1 (stereo not drawn)	.	.	.	.	.	.
Cc1cc(NC(=O)CSc2nc3sc(C)c(C)c3c(=O)n2C2CCCC2)no1	.	.	.	.	.	.
CCCCCCCCCOC(=O)C[n+]1csc(CCO)c1C	.	.	98	.	.	.
C#CCOc1ccc(/C=N/O)cc1Cl	.	.	55	.	.	.
Cc1onc(-c2c(F)cccc2Cl)c1C(=O)OCC(=O)c1c(N)n(C)c(=O)n(C)c1=O	.	.	76.5	.	.	.
SMILES	G6PDH CS	PfGluPho inh	L major viab	Diaphorase act	Redox H2O2 prof	Diaphorase inh
COc1ccc(C2CC(c3ccccc3)=NN2C(=O)COC(=O)c2cnc(Cl)c(Cl)c2)cc1 (stereo not drawn)	.	.	97	.	.	.
Cc1ccnc(NC(=O)Cc2ccc([N+](=O)[O-])cc2)c1	.	.	.	.	.	.
CC(NC(=O)Cc1ccccc1[N+](=O)[O-])c1ccccc1 (stereo not drawn)	.	/	.	.	.	.
COc1ccc(Nc2nc(Nc3ccc(OC)cc3)nc(-n3[nH]c(=O)c(C)c3C)n2)cc1	.	.	100	.	.	.
Cc1cc(C)nc(Sc2ccc(C=O)cc2[N+](=O)[O-])n1	.	.	.	.	.	.
NC1=CC(=O)c2cccc3cccc1c23	.	/	.	.	.	63.0
O=C(NCc1nc2ccccc2[nH]1)C1=C[C@@H](c2ccc(Br)cc2)C[C@@H](OCc2ccc(CO)cc2)O1	.	.	78	.	.	.
O=C(CNC(=O)c1ccccc1Br)N/N=C/c1ccccc1O	.	.	.	.	.	.
COC(=O)c1cc2c(ccn2-c2ccc(F)cc2)n1Cc1cccc(OC)c1	.	.	97.9	.	.	.
CC1=C2C3OC(=O)C(C)[C@@H]3CC[C@](C)(O)C2C2C3C4C5(C12)[C@H]1OC(=O)[C@@H](C)C1CC[C@]4(C)O[C@]5(C)[C@@H]3O (stereo partly drawn)	.	.	.	.	.	.
COc1cc(CNCc2cccnc2)ccc1OCc1ccccc1	.	.	96	.	.	.
Clc1cccc(OCCCCCN2CCOCC2)c1	/	.	/	/	/	/
Fc1ccc(-c2cn(-c3ccccc3)c3[n+]2CCS3)cc1	/	.	/	/	/	/
O=C(Nc1ccc2c(c1)CCC2)Nc1ccccc1F	/	.	/	/	/	/
COC(=O)c1cccc(Oc2cccc(C(F)(F)F)c2)n1	.	.	.	.	.	.
CCN1CCN(CCCOc2ccccc2-c2ccccc2)CC1	.	.	65.5	.	.	.
CC1CN(C(=O)c2ccc(NS(=O)(=O)c3ccc(F)c(F)c3)cc2)CC(C)O1 (stereo not drawn)	/	.	/	/	/	/
Cc1c(CCOC(=O)CC23CC4CC(CC(C4)C2)C3)sc[n+]1Cc1ccccc1	.	.	100	.	.	.
CCOC(=O)C1CCN(Cc2ccc(F)cc2)CC1	.	.	89	.	.	.
O=C(CCl)c1ccc2[nH]c(=O)oc2c1	/	.	/	/	/	/
O=C(CO/N=C/c1ccccc1O)N1CCc2ccccc21	.	.	74.7	.	.	.
CCN1C(=O)[C@H]2[C@@H](c3ccc(C)cc3)N3C(=O)N(c4ccc(C(F)(F)F)cc4)C(=O)[C@@]3(Cc3ccccc3)[C@H]2C1=O	/	.	/	/	/	/
COc1ccc(NC(=O)Nc2ccc(Cc3ccncc3)cc2)cc1OC	.	.	96	.	.	.
CCC(C)NCC(=O)Nc1ccc(-c2nc3cc(NC(=O)CNC(C)CC)ccc3o2)cc1 (stereo not drawn)	.	.	99.2	.	.	.
CCC1(C)Cc2c(sc3nnn(CC(=O)Nc4ccccc4)c(=O)c23)CO1 (stereo not drawn)	.	.	.	.	.	.
SMILES	G6PDH CS	PfGluPho inh	L major viab	Diaphorase act	Redox H2O2 prof	Diaphorase inh
COc1cc(/C=N\Nc2nncn2N)ccc1OC(C)=O	/	.	/	/	/	/
O=C(CSc1nc2ccccc2o1)N1c2ccccc2Sc2ccccc21	.	.	82.2	.	.	.
CCn1c(=N)n(CC(O)COc2ccc(C)cc2)c2ccccc21 (stereo not drawn)	/	.	/	/	/	/
N#CC1=C(N)NC(SCc2ccc(F)cc2)=C(C#N)C12CCCCC2	.	.	98.5	.	.	.
O=C(NC(=S)Nc1ccc(NC(=O)c2cccs2)cc1)c1cc2ccccc2o1	.	.	85	.	.	.
Cc1cc(C)n(-c2nc(SCCN(C)C)c3c4c(sc3n2)COC(C)(C)C4)n1	.	.	100.6	.	.	.
CN1CCN(C(=S)c2cn(Cc3ccc(F)cc3)c3ccccc23)CC1	.	.	51	.	.	.
Cc1csc(SCC(=O)c2cc(C)n(Cc3cccs3)c2C)n1	.	.	56.1	.	.	.
